Calls of active or inactive are those of the source. The rule behind the calls is not given here.
Tests used:
[1] = target: T1, Tartrate-resistant acid phosphatase type 5 (Sus scrofa) (UniProt P09889); experiment: Inhibition of pig purple acid phosphatase Fe(3)Fe(2) state assessed as enzyme-inhibitor complex at 100 uM using pNPP as substrate by UV/Vis spectrophotometric method
T1 sequence (whole entry): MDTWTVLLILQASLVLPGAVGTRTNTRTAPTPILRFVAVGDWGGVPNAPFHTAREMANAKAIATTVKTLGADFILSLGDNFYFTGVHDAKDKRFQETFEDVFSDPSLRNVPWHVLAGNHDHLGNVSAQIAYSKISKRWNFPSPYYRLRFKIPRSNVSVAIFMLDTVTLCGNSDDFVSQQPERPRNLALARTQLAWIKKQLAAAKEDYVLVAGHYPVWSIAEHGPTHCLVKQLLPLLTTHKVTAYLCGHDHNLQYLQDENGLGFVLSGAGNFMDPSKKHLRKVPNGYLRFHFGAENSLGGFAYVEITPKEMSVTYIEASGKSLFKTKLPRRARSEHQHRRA
Method in brief: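 Used 5 mM pNPP substrate and 12 nM enzyme in 0.1 M acetate pH 4.9 with 25% DMSO at 25 °C. p-Nitrophenol formation was followed at 405 nm; result expressed as percentage inhibition.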

[2] = target: T2, Fe(3+)-Zn(2+) purple acid phosphatase (Phaseolus vulgaris) (UniProt P80366); experiment: Competitive inhibition of red kidney bean purple acid phosphatase Fe(3)Fe(2) state assessed as enzyme-inhibitor complex using pNPP as substrate by UV/Vis spectrophotometric method
T2 sequence (whole entry): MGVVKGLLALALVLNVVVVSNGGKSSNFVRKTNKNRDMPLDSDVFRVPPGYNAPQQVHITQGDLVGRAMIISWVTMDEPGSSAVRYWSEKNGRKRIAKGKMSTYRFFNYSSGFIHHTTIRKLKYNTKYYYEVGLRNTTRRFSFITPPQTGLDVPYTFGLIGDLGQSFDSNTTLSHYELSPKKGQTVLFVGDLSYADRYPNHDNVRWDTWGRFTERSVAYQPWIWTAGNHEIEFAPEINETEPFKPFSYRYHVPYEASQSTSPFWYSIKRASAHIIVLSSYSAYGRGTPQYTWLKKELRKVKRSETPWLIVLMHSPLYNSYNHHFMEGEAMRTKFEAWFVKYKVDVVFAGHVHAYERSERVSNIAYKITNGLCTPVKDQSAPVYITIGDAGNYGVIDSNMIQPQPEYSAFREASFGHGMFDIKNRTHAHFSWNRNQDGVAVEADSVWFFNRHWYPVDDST
Method in brief: (§1)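 Pig PAP was from sow uterine fluid and pre-reduced to Fe(III)Fe(II) with 0.77 mM β-mercaptoethanol (10 min, 37 °C); rkbPAP was purified from red kidney beans. Assays ran at 25 °C, pH 4.9 (0.1 M acetate, 25% DMSO) with 12 nM enzyme, pNPP 1–12.5 mM and inhibitor 50–300 μM. p-Nitrophenol was read at 405 nm. Kic and Kiuc came from non-linear fit to the general inhibition equation.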

[3] = target: T1, Tartrate-resistant acid phosphatase type 5 (Sus scrofa); experiment: Competitive inhibition of pig purple acid phosphatase Fe(3)Fe(2) state assessed as enzyme-inhibitor complex using pNPP as substrate by UV/Vis spectrophotometric method; method in brief: as §1
[4] = target: T2, Fe(3+)-Zn(2+) purple acid phosphatase (Phaseolus vulgaris); experiment: Uncompetitive inhibition of red kidney bean purple acid phosphatase Fe(3)Fe(2) state assessed as enzyme-substrate-inhibitor complex using pNPP as substrate by UV/Vis spectrophotometric method; method in brief: as §1
[5] = target: T1, Tartrate-resistant acid phosphatase type 5 (Sus scrofa); experiment: Uncompetitive inhibition of pig purple acid phosphatase Fe(3)Fe(2) state assessed as enzyme-substrate-inhibitor complex using pNPP as substrate by UV/Vis spectrophotometric method; method in brief: as §1

For `O=C(O)[C@@H]1CSC(c2ccc(O)cc2)N1` (some centres not stated), the inhibition [1] was “inactive”.
For `O=C(O)[C@@H]1CSC(c2c(O)ccc3ccccc23)N1` (some centres not stated), the inhibition [1] was “inactive”.
In the case of `O=C(O)[C@@H]1CSC(c2ccccc2O)N1` (some centres not stated), the inhibition [1] is reported as “inactive”.
`O=C(O)[C@@H]1CSC(c2cccc3ccccc23)N1` (some centres not stated) was tested, and the inhibition [1] was “inactive”.
With `COc1ccc(C2N[C@H](C(=O)O)CS2)cc1` (some centres not stated) the inhibition [1] was “inactive”.
`Cc1ccc(-c2nc(C(=O)O)cs2)cc1` gave a Kic [2] of 340 µM and a Kic [3] of 42 µM.
`COc1ccc(-c2nc(C(=O)O)cs2)cc1` was tested, and the Kic [2] was 400 µM, the Kic [3] was 120 µM and the Kiuc [4] was 770 µM.
Work on `O=C(O)c1csc(-c2ccccc2Cl)n1` yielded a Kiuc [5] of 350 µM, a Kic [2] of 920 µM and a Kic [3] of 630 µM.
Compound `O=C(O)c1csc(-c2cccc3ccccc23)n1` has a Kiuc [5] of 110 µM, a Kic [2] of 185 µM and a Kic [3] of 33 µM.
For `O=C(O)[C@@H]1CSC(c2ccccc2)N1` (some centres not stated), the inhibition [1] was “inactive”.
`O=C(O)c1csc(-c2ccc(Cl)cc2)n1` showed a Kic [2] of 530 µM and a Kic [3] of 49 µM.
`Cc1ccc(C2N[C@H](C(=O)O)CS2)cc1` (some centres not stated) was tested, and the inhibition [1] was “inactive”.
With `O=C(O)c1csc(-c2ccccc2)n1` the Kic [3] was 190 µM.
For `O=C(O)[C@@H]1CSC(c2ccco2)N1` (some centres not stated), the inhibition [1] was “inactive”.

From ChEMBL document CHEMBL4270609, “Purple acid phosphatase inhibitors as leads for osteoporosis chemotherapeutics” (Eur J Med Chem, 2018)
